Measured values published in ChEMBL document CHEMBL4406880, “Design, synthesis, and bioactivity of dihydropyrimidine derivatives as kinesin spindle protein inhibitors” (Bioorg Med Chem, 2019).

Columns and labels:
[1] = system: HCT-15; experiment: Growth inhibition of human HCT15 cells assessed as growth percentage at 10 uM incubated for 48 hrs by sulforhodamine B assay relative to control; format: functional; settings: HCT-15, 48 h, read-out: Activity
Summary of the method: (§1)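 NCI-60 one-dose screen: cells in RPMI 1640 with 5% FBS and 2 mM L-glutamine, plated at 5,000–40,000 cells/well and preincubated 24 h at 37 °C, 5% CO2. Compound is added from a DMSO stock to a final 10 µM and incubated 48 h. Cells are TCA-fixed and stained with sulforhodamine B, read at 515 nm. Output is % growth versus untreated control, with a time-zero plate.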

[2] = system: RPMI-8226; experiment: Growth inhibition of human RPMI8226 cells assessed as growth percentage at 10 uM incubated for 48 hrs by sulforhodamine B assay relative to control; format: functional; settings: RPMI-8226, 48 h, read-out: Activity
Summary of the method: (§2)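 NCI-60 single-dose screen. Cells were grown in RPMI 1640 with 5% FBS and 2 mM L-glutamine and plated at 5,000–40,000 cells/well. After an overnight preincubation at 37 °C in 5% CO2, compound was added at a final 10 µM from a DMSO stock, with DMSO/PBS controls. After 48 h, cells were TCA-fixed and stained with 0.4% SRB, and absorbance was read at 515 nm. Growth is given as a percentage of untreated control.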

[3] = system: HL-60(TB); experiment: Growth inhibition of human HL-60(TB) cells assessed as growth percentage at 10 uM incubated for 48 hrs by sulforhodamine B assay relative to control; format: functional; settings: HL-60, 48 h, read-out: Activity
Summary of the method: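 NCI-60 single-dose screen. Cells in RPMI 1640 with 5% FBS and 2 mM L-glutamine are plated at 5,000–40,000 cells/well and preincubated overnight at 37 °C, 5% CO2. Compound is added from a DMSO stock at 10 µM final for 48 h. Cells are TCA-fixed (suspension cells 16% final) and stained with SRB. Absorbance is read at 515 nm, and percentage growth is calculated against untreated controls with a time-zero plate.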

[4] = system: MDA-MB-435; experiment: Induction of apoptosis in human MDA-MB-435 cells assessed as active caspase 9 level incubated for 2 hrs by ELISA (reference value: 1); format: functional
Summary of the method: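 Caspase-9 was measured by human ELISA on cell lysates, with samples in duplicate. Samples were incubated with detection antibody for 2 h at room temperature. This was followed by 1 h with anti-rabbit IgG-HRP and 10 min with TMB substrate. After a stop solution, absorbance was read at 450 nm.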

[5] = system: UACC-257; experiment: Growth inhibition of human UACC257 cells assessed as growth percentage at 10 uM incubated for 48 hrs by sulforhodamine B assay relative to control; format: functional; settings: UACC-257, 48 h, read-out: Activity; summary of the method: as §2
[6] = system: MDA-MB-435; experiment: Induction of apoptosis in human MDA-MB-435 cells assessed as active caspase 3 level incubated for 2 hrs by ELISA (reference value: 1); format: functional
Summary of the method: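 Active caspase-3 was measured by human sandwich ELISA. Samples were incubated on the plate for 2 h at room temperature. This was followed by 1 h with detection antibody, 30 min with anti-rabbit IgG-HRP, and 30 min with chromogen, with all steps at room temperature. Absorbance was read at 450 nm, and levels were read from a standard curve.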

[7] = system: MDA-MB-231; experiment: Growth inhibition of human MDA-MB-231 cells assessed as growth percentage at 10 uM incubated for 48 hrs by sulforhodamine B assay relative to control; format: functional; settings: MDA-MB-231, 48 h, read-out: Activity
Summary of the method: (§3)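 NCI-60 one-dose screen. Cells in RPMI 1640 with 5% FBS and 2 mM L-glutamine, seeded at 5,000–40,000 cells/well according to doubling time, and preincubated overnight at 37 °C, 5% CO2. A time-zero plate was TCA-fixed at drug addition. Compound from DMSO stock, final 10 µM, 48 h; DMSO vehicle controls. Fixation with TCA, 10% final (16% for suspension cells). SRB stain, Tris solubilization, A515. Result given as % growth versus untreated cells.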

[8] = system: HOP-62; experiment: Growth inhibition of human HOP62 cells assessed as growth percentage at 10 uM incubated for 48 hrs by sulforhodamine B assay relative to control; format: functional; settings: HOP-62, 48 h, read-out: Activity; summary of the method: as §3
[9] = Growth inhibition of human HEK293 cells assessed as cell viability at 25 ug incubated for 48 hrs by MTT assay relative to control; format: cell-based; settings: read-out: Activity
[10] = Growth inhibition of human HEK293 cells assessed as cell viability at 100 ug incubated for 48 hrs by MTT assay relative to control; format: cell-based; settings: read-out: Activity
[11] = Growth inhibition of human HEK293 cells assessed as cell viability at 0.39 ug incubated for 48 hrs by MTT assay relative to control; format: cell-based; settings: read-out: Activity
[12] = Inhibition of kinesin (unknown origin) assessed as reduction in ATPase activity using microtubule as substrate measured for 5 to mins; design: species or system Homo sapiens
[13] = system: A549; experiment: Growth inhibition of human A549/ATCC cells assessed as growth percentage at 10 uM incubated for 48 hrs by sulforhodamine B assay relative to control; format: functional; settings: A549, 48 h, read-out: Activity; summary of the method: as §1
[14] = Growth inhibition of human HEK293 cells assessed as cell viability at 1.56 ug incubated for 48 hrs by MTT assay relative to control; format: cell-based; settings: read-out: Activity
[15] = Growth inhibition of human HEK293 cells assessed as cell viability at 6.25 ug incubated for 48 hrs by MTT assay relative to control; format: cell-based; settings: read-out: Activity
[16] = system: HEK293; experiment: Growth inhibition of human HEK293 cells assessed as cell viability incubated for 48 hrs by MTT assay; format: cell-based; design: unit not given here
Summary of the method: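 HEK 293 normal-cell growth inhibition; measured in triplicate, IC50 reported as mean ± SD.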

[17] = system: SF-295; experiment: Growth inhibition of human SF295 cells assessed as cell viability at 0.1 uM incubated for 48 hrs by sulforhodamine B assay; format: functional; settings: SF-295, 48 h, read-out: Activity
[18] = system: HL-60(TB); experiment: Growth inhibition of human HL-60(TB) cells incubated for 48 hrs by sulforhodamine B assay; format: functional; settings: HL-60, 48 h
Summary of the method: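 NCI-60 five-dose assay, SRB end-point, same culture conditions. Compound is tested at tenfold dilutions of 0.01, 0.1, 1, 10 and 100 µM for 48 h at 37 °C, with DMSO/PBS vehicle controls. Percentage growth at each concentration is taken against untreated cells and a time-zero plate. GI50 is 50% net growth decrease, TGI is total growth inhibition, and LC50 is 50% loss of initial cells.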

[19] = system: NCI/ADR-RES; experiment: Growth inhibition of human NCI/ADR-RES cells assessed as cell viability at 0.1 uM incubated for 48 hrs by sulforhodamine B assay; format: functional; settings: read-out: Activity
[20] = system: SR; experiment: Growth inhibition of human SR cells assessed as growth percentage at 10 uM incubated for 48 hrs by sulforhodamine B assay relative to control; format: functional; settings: read-out: Activity; summary of the method: as §2
[21] = system: NCI-H226; experiment: Growth inhibition of human NCI-H226 cells assessed as cell viability at 1 uM incubated for 48 hrs by sulforhodamine B assay; format: functional; settings: NCI-H226, 48 h, read-out: Activity

CC(=O)N1C(=S)NC(C)=C(C(=O)OCc2ccccc2)C1c1ccc2c(c1)OCO2 (racemic)
growth at 10 µM [1]: 83.8%
growth at 10 µM [2]: 54.8%
growth at 10 µM [3]: 33.6%
fold change (FC) [4]: 18.79
growth at 10 µM [5]: 77.7%
fold change (FC) [6]: 7.9
growth at 10 µM [7]: 84.5%
growth at 10 µM [8]: 75.5%
viability at 48 h, 25 ug [9]: 50%
viability at 48 h, 100 ug [10]: 41.4%
viability at 48 h, 0.39 ug [11]: 76.2%
IC50 [12]: 3.86 µM
growth at 10 µM [13]: 95.6%
viability at 48 h, 1.56 ug [14]: 69.3%
viability at 48 h, 6.25 ug [15]: 61.3%
IC50 [16]: 27.99

CC1=C(C(=O)OCc2ccccc2)C(c2ccc3c(c2)OCO3)n2c(nc3ccccc32)N1 (racemic)
growth at 10 µM [1]: 23 to 30.4%
growth at 10 µM [2]: 39.9%
fold change (FC) [4]: 12.43
growth at 10 µM [5]: 34 to 60.4%
viability at 0.1 µM [17]: 87%
fold change (FC) [6]: 6.83
growth at 10 µM [7]: 64 to 68.6%
growth at 10 µM [8]: 36 to 44.2%
GI50 ([18]; read-out: GI50): 0.34 µM
CC50 ([18]; read-out: LC50 (the source's name)): > 100 µM
TGI ([18]; read-out: TGI): > 100 µM
GI50 ([18]; read-out: pGI50 (converted)): 0.339 µM
CC50 ([18]; read-out: pLC50 (the source's name) (converted)): > 100 µM
TGI ([18]; read-out: pTGI): > 100 µM
viability at 0.1 µM [19]: 86%
viability at 48 h, 25 ug [9]: 47.2%
growth at 10 µM [20]: 9.81 to 43%
viability at 48 h, 100 ug [10]: 36%
viability at 48 h, 0.39 ug [11]: 77.6%
viability at 1 µM [21]: 66%
IC50 [12]: 4.36 µM
growth at 10 µM [13]: 34 to 47.1%
viability at 48 h, 1.56 ug [14]: 67.2%
viability at 48 h, 6.25 ug [15]: 58.7%
IC50 [16]: 16.75
